We go through 2 compounds from ChEMBL document CHEMBL3525912, “Sulfation of 4-hydroxy toremifene: individual variability, isoform specificity, and contribution to toremifene pharmacogenomics” (Drug Metab Dispos, 2012).

A short description of series [1]: Drug level in human liver cytosol assessed as SULT1A1 copy number-2--mediated compound formation treated with 4-OH-TOR by HPLC analysis. Format: ADME, tissue-based. The essentials: (§1)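 Liver cytosols from individual donors (100 µg protein) with 100 µM 4-OH-TOR, 20 µM [35S]PAPS, 50 mM potassium phosphate pH 6.2, 15 min at 37 °C. Sulfate measured by C18 radio-HPLC. SULT1A1 copy number by TaqMan qPCR against RNaseP, quadruplicate samples. Genotype–activity relation analysed by ANOVA. Triplicate incubations.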

Series [2] is described as follows: Drug level in human liver cytosol assessed as SULT1A1*1/2 single nucleotide polymorphism-mediated compound formation treated with 4-OH-TOR by HPLC analysis. The format is ADME, tissue-based. The essentials: as §1
Series [3] in a line: Retention time of the compound. Format: physicochemical. The essentials: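 Symmetry C18 column (4.6 × 150 mm) run at 1.0 mL/min. Gradient: 2 mM TBAHS with 30% acetonitrile for 35 min, 45% acetonitrile for 15 min, then 30% for 20 min. 100 µl injection, flow scintillation detection.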
Series [4] is described as follows: Drug level in human liver cytosol assessed as SULT1A1 copy number-1-mediated compound formation treated with 4-OH-TOR by HPLC analysis. The format is ADME, tissue-based. Put shortly:
as §1

Series [5] in a line: Drug level in human liver cytosol assessed as SULT1A1 3'UTR ACG/GTA copy number-2-mediated compound formation treated with 4-OH-toremifene by HPLC analysis. The format is ADME, tissue-based. Put shortly: as §1
The nature of series [6]: Drug level in human liver cytosol assessed as SULT1A1 3'UTR ACG/ACG copy number-3-mediated compound formation treated with 4-OH-toremifene by HPLC analysis. Format: ADME, tissue-based. The essentials:
as §1

Series [7] can be described thus: Drug level in human liver cytosol assessed as SULT1A1 3'UTR ACG/GTA copy number-3-mediated compound formation treated with 4-OH-toremifene by HPLC analysis. Format: ADME, tissue-based. The essentials:
as §1

The nature of series [8]: Drug level in human liver cytosol assessed as SULT1A1 copy number-3--mediated compound formation treated with 4-OH-TOR by HPLC analysis. Format: ADME, tissue-based. Put shortly: as §1
Series [9] in a line: Drug level in human liver cytosol assessed as SULT1A1 3'UTR GTA/GTA copy number-2-mediated compound formation treated with 4-OH-toremifene by HPLC analysis. Format: ADME, tissue-based. Put shortly: as §1
Series [10] in a line: Drug level in human liver cytosol assessed as SULT1A1 3'UTR ACG/ACG copy number-2-mediated compound formation treated with 4-OH-toremifene by HPLC analysis. The format is ADME, tissue-based. Put shortly:
as §1

A short description of series [11]: Drug metabolism in human liver cytosol assessed as SULT1A1 3'UTR ACG/ACG copy number-2 -mediated 4-(4-chloro-1-(4-(2-(dimethylamino)ethoxy)phenyl)-2-phenylbut-1-enyl)phenyl hydrogen sulfate formation by HPLC analysis. Format: ADME, tissue-based. Put shortly:
as §1

Series [12] in a line: Drug metabolism in human liver cytosol assessed as SULT1A1 3'UTR ACG/ACG copy number-3-mediated 4-(4-chloro-1-(4-(2-(dimethylamino)ethoxy)phenyl)-2-phenylbut-1-enyl)phenyl hydrogen sulfate formation by HPLC analysis. The format is ADME, tissue-based. Put shortly:
as §1

Series [13] can be described thus: Drug metabolism in human liver cytosol assessed as SULT1A1 3'UTR GTA/GTA copy number-2-mediated 4-(4-chloro-1-(4-(2-(dimethylamino)ethoxy)phenyl)-2-phenylbut-1-enyl)phenyl hydrogen sulfate formation by HPLC analysis. The format is ADME, tissue-based. The essentials:
as §1

The nature of series [14]: Drug metabolism in human liver cytosol assessed as SULT1A1*1/2 single nucleotide polymorphism-mediated 4-(4-chloro-1-(4-(2-(dimethylamino)ethoxy)phenyl)-2-phenylbut-1-enyl)phenyl hydrogen sulfate formation by HPLC analysis. The format is ADME, tissue-based. The essentials: as §1
The nature of series [15]: Drug metabolism in human liver cytosol assessed as SULT1A1 copy number-1-mediated 4-(4-chloro-1-(4-(2-(dimethylamino)ethoxy)phenyl)-2-phenylbut-1-enyl)phenyl hydrogen sulfate formation by HPLC analysis. The format is ADME, tissue-based. Put shortly: as §1
The nature of series [16]: Drug metabolism in human liver cytosol assessed as SULT1A1 copy number-3-mediated 4-(4-chloro-1-(4-(2-(dimethylamino)ethoxy)phenyl)-2-phenylbut-1-enyl)phenyl hydrogen sulfate formation by HPLC analysis. Format: ADME, tissue-based. The essentials:
as §1

Series [17] concerns Liver cytosol. Kind of series: Drug metabolism in human liver cytosol assessed as 4-(4-chloro-1-(4-(2-(dimethylamino)ethoxy)phenyl)-2-phenylbut-1-enyl)phenyl hydrogen sulfate formation measured per mg of protein after 15 mins by Michaelis-Menten equation in presence of 20 uM PAPS. Format: ADME. The note with it: 0.25 h. Put shortly: (§2)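 Human liver cytosol (protein by Bradford) incubated with 4-OH-TOR (0.1–30 µM for kinetics), 20 µM [35S]PAPS, 50 mM potassium phosphate pH 6.2, final DMSO <0.1%, 15 min at 37 °C. Stopped with acetonitrile:acetic acid (96:4). Sulfate measured by radio-HPLC, background taken from a substrate-free vehicle control. Triplicate incubations.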

Series [18] is described as follows: Drug metabolism in human liver cytosol assessed as SULT1A1 copy number-2-mediated 4-(4-chloro-1-(4-(2-(dimethylamino)ethoxy)phenyl)-2-phenylbut-1-enyl)phenyl hydrogen sulfate formation by HPLC analysis. The format is ADME, tissue-based. Put shortly:
as §1

The test system of series [19] is Liver cytosol. The series can be described thus: Drug metabolism in human liver cytosol assessed as 4-(4-chloro-1-(4-(2-(dimethylamino)ethoxy)phenyl)-2-phenylbut-1-enyl)phenyl hydrogen sulfate formation after 15 mins by HPLC analysis in presence of 20 uM PAPS and 0.1 to 10 uM SULT1A1 inhibitor DCNP. Format: ADME. The note with it: 0.25 h. Put shortly: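 Pooled human liver cytosol sulfating 4-OH-TOR with 20 µM PAPS, pH 6.2, plus 0.1–10 µM (final) ethanol-dissolved inhibitor. After 15 min the reaction was stopped with acetonitrile:acetic acid (96:4) and sulfate quantified by radio-HPLC. IC50 calculated. Three separate determinations.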

Series [20] relates to Liver cytosol. Kind of series: Drug metabolism in human liver cytosol assessed as 4-(4-chloro-1-(4-(2-(dimethylamino)ethoxy)phenyl)-2-phenylbut-1-enyl)phenyl hydrogen sulfate formation measured per mg of protein treated with 0.1 to 30 after 15 mins by HPLC analysis. The format is ADME, tissue-based. The note with it: 0.25 h. Put shortly:
as §2

The nature of series [21]: Drug metabolism in human liver cytosol assessed as SULT1A1 3'UTR ACG/GTA copy number-3-mediated 4-(4-chloro-1-(4-(2-(dimethylamino)ethoxy)phenyl)-2-phenylbut-1-enyl)phenyl hydrogen sulfate formation by HPLC analysis. The format is ADME, tissue-based. Put shortly: as §1
The nature of series [22]: Drug metabolism in human liver cytosol assessed as SULT1A1 3'UTR ACG/GTA copy number-2-mediated 4-(4-chloro-1-(4-(2-(dimethylamino)ethoxy)phenyl)-2-phenylbut-1-enyl)phenyl hydrogen sulfate formation by HPLC analysis. The format is ADME, tissue-based. Put shortly: as §1
For series [23], the system named is Liver cytosol. Kind of series: Drug metabolism in human liver cytosol assessed as 4-(4-chloro-1-(4-(2-(dimethylamino)ethoxy)phenyl)-2-phenylbut-1-enyl)phenyl hydrogen sulfate formation after 15 mins by Michaelis-Menten equation in presence of 20 uM PAPS. The format is ADME. As to conditions: 0.25 h, read-out: Km(app). Put shortly:
as §2

With `CN(C)CCOc1ccc(/C(=C(/CCCl)c2ccccc2)c2ccc(OS(=O)(=O)O)cc2)cc1`, the Drug metabolism entry in series [1], in series [2], in series [4], in series [5], in series [6] and in series [7] was “metabolite_detected” throughout. The Drug metabolism entry in [8], in [9] and in series [10] was “metabolite_detected” each time. In [3], this compound gave a Retention_time of 12.1 min.
`CN(C)CCOc1ccc(/C(=C(/CCCl)c2ccccc2)c2ccc(O)cc2)cc1` [4-HYDROXYTORMIFENE]: the Drug metabolism entry in series [11], in series [12], in series [13], in series [14], in series [15] and in series [16] was “metabolite_detected” throughout. In addition, the Drug metabolism result is on record as “metabolite_detected” in [18]; “metabolite_not_detected” in series [19]; 0.0003 nmol/min in series [20]; “metabolite_detected” in series [21]; “metabolite_detected” in series [22]. In series [3], this compound registered a Retention_time of 45.2 min. In [17], the Vmax (as a rule, the top rate of the reaction or transport when substrate is in excess) worked out at 1.4 nmol/min/mg. Moreover, the Km (in general, the concentration of substrate that gives half-maximal velocity) in series [23] was 3.5 µM.
